# Active and inactive are the calls of the source. The calls are words filed in the database; no cut-off is given here.
# Columns and labels:
# Format in all cases: functional
# Lolium rigidum [1] = assay: Pre-emergence herbicidal activity against Lolium rigidum seeds assessed as shoot length at 0.1 mol/l at 25 degC after 72 hr by laboratory-based agar medium bioassay relative to 1,8-Cineole
# Procedure, shortened: (§1)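 Agar-plate assay as above: compound in organic solvent evaporated onto Ca/B water agar, 10 seeds × 5 dishes, 72 h at 25 °C in light. Germination, root length or shoot length at 0.1 mol L^-1 expressed relative to 1,8-cineole.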
# Radish [2] = assay: Pre-emergence herbicidal activity against Raphanus sativus var.Long scarlet (radish) seeds assessed as concentration required to suppress root growth at 25 degC after 72 hr by laboratory-based agar medium bioassay
# Lolium rigidum [3] = assay: Pre-emergence herbicidal activity against Lolium rigidum seeds assessed as root length at 0.1 mol/l at 25 degC after 72 hr by laboratory-based agar medium bioassay relative to 1,8-Cineole; procedure, shortened: as §1
# Radish [4] = assay: Pre-emergence herbicidal activity against Raphanus sativus var.Long scarlet (radish) seeds assessed as concentration required to suppress shoot growth at 25 degC after 72 hr by laboratory-based agar medium bioassay
# Lolium rigidum [5] = assay: Pre-emergence herbicidal activity against Lolium rigidum seeds assessed as seed germination at 0.1 mol/l at 25 degC after 72 hr by laboratory-based agar medium bioassay relative to 1,8-Cineole; procedure, shortened: as §1
# Radish [6] = assay: Pre-emergence herbicidal activity against Raphanus sativus var.Long scarlet (radish) seeds assessed as concentration required to suppress seed germination at 25 degC after 72 hr by laboratory-based agar medium bioassay
# Lolium rigidum [7] = assay: Pre-emergence herbicidal activity against Lolium rigidum seeds assessed as shoot length at 0.1 mol/l at 25 degC after 72 hr by laboratory-based agar medium bioassay relative to control
# Procedure, shortened: (§2)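 Solutions tested at 1 to 1 × 10^-4 mol L^-1. 10 seeds/dish, 5 randomized replicate dishes angled ~70°. Incubated 72 h at 25 °C in light. Solvent and no-solvent controls. Germination, root length and shoot length recorded.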
# Radish [8] = assay: Pre-emergence herbicidal activity against Raphanus sativus var.Long scarlet (radish) seeds assessed as root length at 0.1 mol/l at 25 degC after 72 hr by laboratory-based agar medium bioassay relative to control; procedure, shortened: as §2
# Lolium rigidum [9] = assay: Pre-emergence herbicidal activity against Lolium rigidum seeds assessed as root length at 0.1 mol/l at 25 degC after 72 hr by laboratory-based agar medium bioassay relative to control; procedure, shortened: as §2
# Radish [10] = assay: Pre-emergence herbicidal activity against Raphanus sativus var.Long scarlet (radish) seeds assessed as seed germination at 0.1 mol/l at 25 degC after 72 hr by laboratory-based agar medium bioassay relative to control; procedure, shortened: as §2
# Radish [11] = assay: Pre-emergence herbicidal activity against Raphanus sativus var.Long scarlet (radish) seeds assessed as shoot length at 0.1 mol/l at 25 degC after 72 hr by laboratory-based agar medium bioassay relative to control; procedure, shortened: as §2
# Lolium rigidum [12] = assay: Pre-emergence herbicidal activity against Lolium rigidum seeds assessed as seed germination at 0.1 mol/l at 25 degC after 72 hr by laboratory-based agar medium bioassay relative to control; procedure, shortened: as §2
# Radish [13] = assay: Pre-emergence herbicidal activity against Raphanus sativus var.Long scarlet (radish) seeds assessed as root length at 0.1 mol/l at 25 degC after 72 hr by laboratory-based agar medium bioassay relative to 1,8-Cineole; procedure, shortened: as §1
# Radish [14] = assay: Pre-emergence herbicidal activity against Raphanus sativus var.Long scarlet (radish) seeds assessed as shoot length at 0.1 mol/l at 25 degC after 72 hr by laboratory-based agar medium bioassay relative to 1,8-Cineole; procedure, shortened: as §1
# Lolium rigidum [15] = assay: Pre-emergence herbicidal activity against Lolium rigidum seeds assessed as concentration required to suppress root growth at 25 degC after 72 hr by laboratory-based agar medium bioassay
# Lolium rigidum [16] = assay: Pre-emergence herbicidal activity against Lolium rigidum seeds assessed as concentration required to suppress shoot growth at 25 degC after 72 hr by laboratory-based agar medium bioassay
# Radish [17] = assay: Pre-emergence herbicidal activity against Raphanus sativus var.Long scarlet (radish) seeds assessed as seed germination at 0.1 mol/l at 25 degC after 72 hr by laboratory-based agar medium bioassay relative to 1,8-Cineole; procedure, shortened: as §1
# Lolium rigidum [18] = assay: Pre-emergence herbicidal activity against Lolium rigidum seeds assessed as concentration required to suppress seed germination at 25 degC after 72 hr by laboratory-based agar medium bioassay
Structure (SMILES),Ratio (Lolium rigidum [1]),Activity (Radish [2]) [mol/L],Ratio (Lolium rigidum [3]),Activity (Radish [4]) [mol/L],Ratio (Lolium rigidum [5]),Activity (Radish [6]) [mol/L],Activity (Lolium rigidum [7]) [%],Activity (Radish [8]) [%],Activity (Lolium rigidum [9]) [%],Activity (Radish [10]) [%],Activity (Radish [11]) [%],Activity (Lolium rigidum [12]) [%],Ratio (Radish [13]),Ratio (Radish [14]),Activity (Lolium rigidum [15]) [mol/L],Activity (Lolium rigidum [16]) [mol/L],Ratio (Radish [17]),Activity (Lolium rigidum [18]) [mol/L],also measured
"CC(C)[C@]12CC[C@@](C)(O1)[C@H](O)C2 (racemic) [2-Exo-hydroxy-1,4-cineole]",1.2,0.1,3.7,0.1,1.4,0.1,23.1,9.9,6.1,2.6,41.7,21.7,3.7,1.6,0.01,0.1,13.1,0.1,
"CC(=O)O[C@@H]1C[C@@]2(C(C)C)CC[C@@]1(C)O2 (racemic) [2-exo-acetoxy-1,4-cineole]",,0.01,,0.01,,0.01,0,2.7,0,4.5,0,0,3.5,,0.01,0.01,7.5,0.1,inhibition (Lolium rigidum [1]): Active; inhibition (Lolium rigidum [3]): Active; inhibition (Lolium rigidum [5]): Active; inhibition (Radish [14]): Active
"CCCC(=O)O[C@@H]1C[C@@]2(C(C)C)CC[C@@]1(C)O2 (racemic) [2-exo-butoxy-1,4-cineole]",,,,,,,,,,,,,,,,,,,inhibition (Radish [13]): Active; inhibition (Radish [14]): Active; inhibition (Radish [17]): Active
"CC(C)[C@]12CC[C@@](C)(O1)[C@H](OC(=O)CC(C)(C)C)C2 (racemic) [2-exo-t-butylacetoxy-1,4-cineole]",,0.01,,0.01,,0.1,,55.8,,42.9,71.2,,0.7,0.9,0.01,0.1,0.8,0.1,
"CC(=O)O[C@H]1C[C@@]2(C)CC[C@H]1C(C)(C)O2 (racemic) [3-Exo-acetoxy-1,8-cineole]",1.3,0.01,2.9,1,0.9,0.01,21.3,29.2,7.6,18.9,64.3,34.1,1.3,1,0.1,0.1,1.8,0.1,
"CC1(C)O[C@]2(C)CC[C@@H]1[C@@H](OC(=O)c1ccccc1)C2 (racemic) [3-exo-benzoxy-1,8-cineole]",0.7,0.01,2.1,0.1,0.4,1,41.6,42.4,10.9,98,61,82.2,0.8,1.1,0.01,0.1,0.3,0.1,
"CC1(C)O[C@]2(C)CC[C@@H]1[C@@H](O)C2 (racemic) [3-exo-hydroxy-1,8-cineole]",2.8,0.01,1.3,0.1,11.6,0.1,10.2,26.8,16.6,2.4,46.5,2.6,1.4,1.4,0.1,0.01,14.2,0.1,

# — ChEMBL document CHEMBL3045579, “Herbicidal activity of cineole derivatives” (2010)
